Laboratory results as given in ChEMBL document CHEMBL4330104, “Synthesis, biological evaluations and computational studies of N-(3-(-2-(7-Chloroquinolin-2-yl)vinyl) benzylidene)anilines as fungal biofilm inhibitors” (Bioorg Med Chem Lett, 2019).
Converted amounts (≈) assume the structure as drawn.

Experiments:
Escherichia coli = test: Antibacterial activity against Escherichia coli NCIM 2256 after 24 hrs by two-fold serial dilution method; format: functional; details: NCIM 2256, 24 h
In short: (§1)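 Bacterial inocula taken from 24 h nutrient agar cultures at 37±1 °C, brought to […] with sterile saline, grown in nutrient broth. Compounds tested as two-fold serial dilutions at 400, 200, 100, 50, 25, 12.5, 6.25 and 3.13 µg/mL, with ciprofloxacin as reference. Incubation at 37±1 °C; MIC read after 24 h.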

Candida albicans [1] = test: Antifungal activity against Candida albicans NCIM 3471 after 48 to 72 hrs by SDA agar dilution method; format: functional
In short: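 CLSI agar method. Compounds dissolved in DMSO. C. albicans subcultured on Sabouraud dextrose agar at 25 °C for 72 h, suspended in sterile water at 10^5 cells/mL, and inoculated onto test, drug-free and DMSO control plates. Plates incubated at 25 °C. MIC taken as the lowest concentration that prevents macroscopically visible colonies, read at 48 h and 72 h.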

Pseudomonas aeruginosa = test: Antibacterial activity against Pseudomonas aeruginosa NCIM 2036 after 24 hrs by two-fold serial dilution method; format: functional; details: NCIM 2036, 24 h; in short: as §1
Staphylococcus aureus = test: Antibacterial activity against Staphylococcus aureus NCIM 2901 after 24 hrs by two-fold serial dilution method; format: functional; details: NCIM 2901, 24 h; in short: as §1
Candida albicans [2] = test: Antibiofilm activity against Candida albicans NCIM 3471 after 24 hrs by MTT assay; format: functional, organism-based; details: NCIM 3471, 24 h
In short: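 Biofilms formed from C. albicans at 10^5 cells/well in RPMI, exposed to 0–100 µM compound (fluconazole reference) for 24 h at 30 °C. Wells washed with phosphate buffer, then MTT (1 µg/µL) added for 3 h in the dark. Formazan dissolved in DMSO, absorbance read at 575 nm. IC50 for 50% biofilm inhibition taken from the inhibition curve.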

Bacillus subtilis = test: Antibacterial activity against Bacillus subtilis NCIM 2063 after 24 hrs by two-fold serial dilution method; format: functional; details: NCIM 2063, 24 h; in short: as §1

| Structure (SMILES) | MIC (Escherichia coli) [µg/mL] | MIC (Candida albicans [1]) [µg/mL] | MIC (Pseudomonas aeruginosa) [µg/mL] | MIC (Staphylococcus aureus) [µg/mL] | IC50 (Candida albicans [2]) [µM] | MIC (Bacillus subtilis) [µg/mL] |
| --- | --- | --- | --- | --- | --- | --- |
| Cc1ccccc1/N=C/c1cccc(/C=C/c2ccc3ccc(Cl)cc3n2)c1 | 68.5 (≈ 179 µM) | 104 (≈ 273 µM) | 185 (≈ 483 µM) | 85.3 (≈ 223 µM) | 166 | 136 (≈ 356 µM) |
| FC(F)(F)c1cccc(/N=C/c2cccc(/C=C/c3ccc4ccc(Cl)cc4n3)c2)c1 | 102 (≈ 233 µM) | 191 (≈ 437 µM) | 142 (≈ 325 µM) | 71.3 (≈ 163 µM) | 87.2 | 33.4 (≈ 76.5 µM) |
| Clc1ccc2ccc(/C=C/c3cccc(/C=N/c4ccccc4)c3)nc2c1 | 110 (≈ 298 µM) | 98.8 (≈ 268 µM) | 102 (≈ 277 µM) | 91.6 (≈ 248 µM) | 199 | 32.4 (≈ 87.7 µM) |
| O=[N+]([O-])c1ccc(/N=C/c2cccc(/C=C/c3ccc4ccc(Cl)cc4n3)c2)cc1 | 150 (≈ 362 µM) | 121 (≈ 293 µM) | 200 (≈ 484 µM) | 166 (≈ 400 µM) | 92.1 | 15.7 (≈ 37.9 µM) |
| Clc1ccc(/N=C/c2cccc(/C=C/c3ccc4ccc(Cl)cc4n3)c2)cc1 | 45 (≈ 112 µM) | 94.2 (≈ 234 µM) | 228 (≈ 567 µM) | 170 (≈ 422 µM) | 66.2 | 31.6 (≈ 78.4 µM) |
| FC(F)(F)c1ccc(/N=C/c2cccc(/C=C/c3ccc4ccc(Cl)cc4n3)c2)cc1 | 84.5 (≈ 193 µM) | 174 (≈ 399 µM) | 91.5 (≈ 209 µM) | 89.7 (≈ 205 µM) | 51.2 | 37.7 (≈ 86.2 µM) |
| OC(Cn1cncn1)(Cn1cncn1)c1ccc(F)cc1F [FLUCONAZOLE] |  | 50 (≈ 163 µM) |  |  |  |  |
| COc1ccc(/N=C/c2cccc(/C=C/c3ccc4ccc(Cl)cc4n3)c2)cc1 | 120 (≈ 301 µM) | 105 (≈ 263 µM) | 167 (≈ 419 µM) | 94.8 (≈ 238 µM) | 97.5 | 17.6 (≈ 44.1 µM) |
| O=C(O)c1cn(C2CC2)c2cc(N3CCNCC3)c(F)cc2c1=O [CIPROFLOXACIN] |  |  | 50 (≈ 151 µM) |  |  |  |
| FC(F)(F)c1ccccc1/N=C/c1cccc(/C=C/c2ccc3ccc(Cl)cc3n2)c1 | 67.5 (≈ 155 µM) | 282 (≈ 646 µM) | 250 (≈ 572 µM) | 55.3 (≈ 127 µM) | 94.3 | 36.2 (≈ 82.9 µM) |
| Cc1ccc(/N=C/c2cccc(/C=C/c3ccc4ccc(Cl)cc4n3)c2)cc1 | 205 (≈ 535 µM) | 164 (≈ 429 µM) | 177 (≈ 462 µM) | 98.5 (≈ 257 µM) | 96.2 | 17 (≈ 44.3 µM) |
| O=[N+]([O-])c1cccc(/N=C/c2cccc(/C=C/c3ccc4ccc(Cl)cc4n3)c2)c1 | 185 (≈ 447 µM) | 106 (≈ 256 µM) | 190 (≈ 459 µM) | 104 (≈ 252 µM) | 83.6 | 17.4 (≈ 42 µM) |
